From ChEMBL document CHEMBL4627325, “Rational modifications, synthesis and biological evaluation of new potential antivirals for RSV designed to target the M2-1 protein” (Bioorg Med Chem, 2020) come the findings set out here.

Series [1] relates to Human orthopneumovirus. The series can be described thus: Antiviral activity against Respiratory syncytial virus A strain Long infected in Hep2 cells assessed as reduction in virus-induced cytopathic effect after 5 days by microscopic analysis. In kind it is functional, organism-based. The note with it: HEp-2, 120 h. In short, it runs like this: (§1)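 HEp-2 cells seeded 5×10^3/well in DMEM with 2% heat-inactivated FBS and 1% NEAA, 37°C, 5% CO₂; next day medium replaced with 1:2 serial dilutions of compound (eight concentrations, 0.7-100 μM) and infected with RSV-A Long or RSV-B Wash at moi 0.01 CCID₅₀/cell. CPE scored microscopically (0–5) at day 5; EC₅₀ by logarithmic interpolation as 50% protection; mean of ≥2 independent experiments.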

The test system of series [2] is Human orthopneumovirus. The experiment in a line: Antiviral activity against Respiratory syncytial virus B infected in Hep2 cells assessed as reduction in virus-induced cytopathic effect after 5 days by microscopic analysis. In kind it is functional, organism-based. The note with it: HEp-2, 120 h. Put shortly: as §1
On the technique in general: Protection from cytopathic effect is a common read-out in antiviral testing.

The nature of series [3]: Cytotoxicity against human Hep2 cells assessed as reduction in cell viability measured after 5 days by MTS assay. In kind it is cell-based. The note with it: HEp-2 cells. In short, it runs like this: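 Uninfected HEp-2 cultures set up as for the antiviral assay (5×10^3 cells/well, DMEM with 2% FBS and 1% NEAA, 37°C, 5% CO₂) and treated with serial 1:2 compound dilutions; metabolic activity quantified at day 5 by MTS readout to give CC₅₀; mean of ≥2 independent experiments.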
Background: Formazan colour is commonly taken as a measure of viable cells.

Regarding `O=S(=O)(c1ccccc1)N1CCN(C(=S)SCc2nc3ccccc3s2)CC1`, the EC50 – broadly, the concentration that produces a half-maximal response – in series [1] is 35.3 µM; in series [2], 12.5 µM. The half-maximal cytotoxic concentration (CC50) (commonly the concentration at which the toxic effect on the cells reaches its halfway point) at 120 h in series [3] is > 100 µM.

As to `S=C(SCc1nc2ccccc2s1)N1CCN(Cc2ccccc2)CC1`, the figures for the EC50 in series [1] and in series [2] were 8.3 µM and 3.9 µM, respectively. The half-maximal cytotoxic concentration (CC50) at 120 h in series [3] was > 100 µM.

As for `COc1ccc(CN2CCN(C(=S)SCc3nc4ccccc4s3)CC2)cc1`, the EC50 in series [2] was found to be 3 µM. In addition, the half-maximal cytotoxic concentration (CC50) at 120 h in series [3] was > 100 µM.

Regarding `CC(C)(C)c1ccc(CN2CCN(C(=S)SCc3nc4ccccc4s3)CC2)cc1`, the EC50 in series [2] was 2.2 µM. For the same compound, in series [3], the CC50 at 120 h was determined as 71.7 µM.

Take `Cc1ccc(CN2CCN(C(=S)SCc3nc4ccccc4s3)CC2)c(C)c1`: the concentration for a half-maximal effect (EC50) in series [1] turned out to be 4.97 µM. The CC50 at 120 h in series [3] is > 100 µM.

As to `Cc1cccc(CN2CCN(C(=S)SCc3nc4ccccc4s3)CC2)c1`, the results for the EC50 in series [1] and in series [2] were 11.8 µM and 3 µM, respectively. The CC50 at 120 h in series [3] was > 100 µM.

For the compound `FC(F)(F)c1cccc(CN2CCN(C(=S)SCc3nc4ccccc4s3)CC2)c1`, the values for the EC50 in series [1] and in series [2] were 3.3 µM and 3.8 µM, respectively. Also, the CC50 at 120 h in series [3] was > 100 µM.

On to `O=C(c1ccccc1)N1CCN(C(=S)SCc2nc3ccccc3s2)CC1`, for which the EC50 in series [1] stood at 44.1 µM; in series [2] it was 24.8 µM. In addition, the half-maximal cytotoxic concentration (CC50) at 120 h in series [3] was 45 µM.

Consider `S=C(SCc1nc2ccccc2s1)N1CCN(c2ccccc2)CC1`, for which the results for the EC50 in series [1] and in series [2] were 4.4 µM and 1.3 µM, respectively. In addition, in series [3], the CC50 at 120 h was > 100 µM.

`Cc1ccc(CN2CCN(C(=S)SCc3nc4ccccc4s3)CC2)cc1`: the EC50 in series [2] turned out to be 1.32 µM. Further, the CC50 at 120 h in series [3] was > 100 µM.

Take `Cc1ccccc1CN1CCN(C(=S)SCc2nc3ccccc3s2)CC1`: the half-maximal effective concentration (EC50) was 10.4 µM in series [1] and 20.6 µM in series [2]. Moreover, the CC50 at 120 h in series [3] was > 100 µM.

In the case of `COC(=O)c1ccc(CN2CCN(C(=S)SCc3nc4ccccc4s3)CC2)cc1`, the EC50 in series [1] came out at 14.8 µM; in series [2] it was 3.9 µM. The CC50 at 120 h in series [3] is > 100 µM.

For the compound `Cc1cc(C)c(CN2CCN(C(=S)SCc3nc4ccccc4s3)CC2)c(C)c1`, the EC50 in series [1] is 42.2 µM; in series [2], 20.6 µM. Besides, the half-maximal cytotoxic concentration (CC50) at 120 h in series [3] is > 100 µM.

As to `Fc1ccc(CN2CCN(C(=S)SCc3nc4ccccc4s3)CC2)cc1`, the EC50 in series [1] came out at 4.4 µM; in series [2] it was 2.5 µM. In addition, in series [3], the CC50 at 120 h was > 100 µM.

`CCOC(=O)c1ccc(CN2CCN(C(=S)SCc3nc4ccccc4s3)CC2)cc1`: the 50% effective concentration (EC50) in series [1] was 40.8 µM; in series [2], 4 µM. Further, the CC50 at 120 h in series [3] was > 100 µM.

`FC(F)(F)c1ccc(CN2CCN(C(=S)SCc3nc4ccccc4s3)CC2)cc1`: the half-maximal effective concentration (EC50) in series [1] was found to be 3.31 µM. Also, the CC50 at 120 h in series [3] was > 100 µM.

On to `S=C(SCc1nc2ccccc2s1)N1CCN(CCc2ccccc2)CC1`, for which, in series [1], the 50% effective concentration (EC50) was 7.7 µM. Also, the CC50 at 120 h in series [3] was > 100 µM.

As for `Nc1ccn([C@@H]2O[C@@](CO)(CCl)[C@@H](O)[C@H]2F)c(=O)n1` [ALS-8112], the EC50 in series [1] and in series [2] was 2.6 µM each time. The half-maximal cytotoxic concentration (CC50) at 120 h in series [3] is > 100 µM.
